Measurements pooled from the literature.
MAOB: Amine oxidase [flavin-containing] B (MAOB, Homo sapiens, UniProt P27338)
HRH1: Histamine H1 receptor (HRH1, Homo sapiens, UniProt P35367)
PKN1: Serine/threonine-protein kinase N1 (PKN1, Homo sapiens, UniProt Q16512)
CA9: Carbonic anhydrase 9 (CA9, Homo sapiens, UniProt Q16790)
PADI4: Protein-arginine deiminase type-4 (PADI4, Homo sapiens, UniProt Q9UM07)

O=C(Nc1cccc(Cl)c1)c1cc(Cl)ccc1O  inhibition (MAOB; enzyme activity, inhibitor; 1 µM, 20 min): 87%
CN1CCC(=C2c3ccccc3CCc3ccccc32)CC1  kon (HRH1; binding): 1.33e+06 M⁻¹ s⁻¹
CCn1c(=O)c(-c2ccc(Cl)cc2Cl)cc2cnc(Nc3ccc(N4CCNCC4)c(F)c3)nc21  activity vs control (PKN1; enzyme activity, inhibitor; 1 µM): 47%
CCOC(=O)C1CSc2[nH]c(=O)sc2C1c1cn(-c2ccccc2)nc1-c1ccccc1 (stereo not drawn)  inhibition (CA9; enzyme activity, inhibitor; 0.1 µM): 29%
NNCCc1ccc(NC(=O)CCCc2ccccc2)cc1  KI (inactivation) (MAOB; enzyme activity, inhibitor): 6.5 µM
Cc1ccc(-c2nn(-c3ccccc3)cc2C2c3sc(=O)[nH]c3SC3C(=O)N(c4ccccc4)C(=O)C32)cc1 (stereo not drawn)  inhibition (CA9; enzyme activity, inhibitor; 10 nM): 17.8%
CC(C)CCN1c2nc(Nc3cc(F)c(O)c(F)c3)ncc2N(C)C(=O)C1C (stereo not drawn)  activity vs control (PKN1; enzyme activity, inhibitor; 1 µM): 64%
CCOC(=O)C1CSc2[nH]c(=O)sc2C1c1cn(-c2ccccc2)nc1-c1ccc(C)cc1 (stereo not drawn)  inhibition (CA9; enzyme activity, inhibitor; 10 µM): 76.9%
CN(C)CCOC1c2ccccc2CCc2ccccc21  koff (HRH1; binding): 0.00215 s⁻¹
N#Cc1ccc(NC(=O)c2ccccc2)cc1  inhibition (MAOB; enzyme activity, inhibitor; 1 µM, 20 min): 27%
C=CC(=O)Nc1cc2c(Nc3ccc(F)c(Cl)c3)ncnc2cc1OCCCN1CCOCC1  activity vs control (PKN1; enzyme activity, inhibitor; 1 µM): 63%
Cc1cc([N+](=O)[O-])ccc1NC(=O)c1ccc(Cl)cc1  inhibition (MAOB; enzyme activity, inhibitor; 1 µM, 20 min): 10%
Cc1cn(-c2cc(NC(=O)c3ccc(C)c(Nc4nccc(-c5cnccn5)n4)c3)cc(C(F)(F)F)c2)cn1  activity vs control (PKN1; enzyme activity, inhibitor; 1 µM): 66%
COc1cc([N+](=O)[O-])ccc1NC(=O)c1ccc2c(c1)OCO2  inhibition (MAOB; enzyme activity, inhibitor; 1 µM, 20 min): 47%
COc1cc2c(CCNC(C)=O)c[nH]c2cc1O  Km (Sulfotransferase 1A1 (SULT1A1, Homo sapiens, UniProt P50225); enzyme activity, substrate; pH 7): 8.2 µM
N#Cc1ccc(NC(=O)c2ccccc2O)cc1  inhibition (MAOB; enzyme activity, inhibitor; 1 µM, 20 min): 32%
Cc1cc(F)ccc1-c1nc(NCCN=C(N)NC#N)nc2c1ccc(=O)n2-c1c(F)cccc1F  activity vs control (PKN1; enzyme activity, inhibitor; 1 µM): 90%
CC(C)(C)n1nnc([C@H](CCCNC(=N)CF)NC(=O)c2ccccc2)n1  kinact/KI (PADI4; enzyme activity, inhibitor): 4.33 M⁻¹ s⁻¹
Cc1cc([N+](=O)[O-])ccc1NC(=O)c1ccccc1  inhibition (MAOB; enzyme activity, inhibitor; 1 µM, 20 min): 7%
CN1CCC(=C(c2ccccc2)c2ccccc2)CC1  kon (HRH1; binding): 2e+06 M⁻¹ s⁻¹
C[S+]([O-])c1ccc(-c2nc(-c3ccncc3)c(-c3ccc(F)cc3)[nH]2)cc1 (stereo not drawn)  activity vs control (PKN1; enzyme activity, inhibitor; 1 µM): 73%
O=C1NC(=S)C(=Cc2cn(-c3ccccc3)nc2-c2ccc(Br)cc2)S1  inhibition (CA9; enzyme activity, inhibitor; 0.1 µM): 33.5%
CC(C)(C)n1nnc([C@H](CCCNC(=N)CCl)NC(=O)c2ccccc2)n1  kinact/KI (PADI4; enzyme activity, inhibitor): 11.8 M⁻¹ s⁻¹
O=C(Nc1ccc(Br)cc1)c1cc2ccccc2cc1O  inhibition (MAOB; enzyme activity, inhibitor; 1 µM, 20 min): 72%
